Converted amounts (≈) assume the structure as drawn.
Key:
[1] = tested on: [Candida] sake; assay: Anticandida activity against Candida sake clinical isolate assessed as growth inhibition after 24 hrs by broth microdilution method; assay type: functional; conditions: Fermentozyma sake
In short: (§1)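 Clinical Candida isolates subcultured for purity and optimal growth before testing; compounds dissolved in DMSO. Broth microdilution per NCCLS in Sabouraud dextrose broth, serial dilutions, inoculum about 10³/mL, with growth control and medium-only control; 24 h incubation at 37 °C. MIC is the lowest concentration giving complete visible inhibition.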

[2] = tested on: Candida parapsilosis; assay: Anticandida activity against Candida parapsilosis clinical isolate assessed as growth inhibition after 24 hrs by broth microdilution method; assay type: functional; conditions: Lodderomyces parapsilosis; in short: as §1
[3] = tested on: Pichia kudriavzevii; assay: Anticandida activity against Candida krusei clinical isolate assessed as growth inhibition after 24 hrs by broth microdilution method; assay type: functional; in short: as §1
[4] = tested on: Candida tropicalis; assay: Anticandida activity against Candida tropicalis clinical isolate assessed as growth inhibition after 24 hrs by broth microdilution method; assay type: functional; in short: as §1
[5] = tested on: Nakaseomyces glabratus; assay: Anticandida activity against Candida glabrata clinical isolate assessed as growth inhibition after 24 hrs by broth microdilution method; assay type: functional; in short: as §1
[6] = tested on: Candida albicans; assay: Anticandida activity against Candida albicans clinical isolate assessed as growth inhibition after 24 hrs by broth microdilution method; assay type: functional; in short: as §1
[7] = tested on: Klebsiella oxytoca; assay: Antibacterial activity against Klebsiella oxytoca assessed as growth inhibition after 18 to 22 hrs by broth microdilution method; assay type: functional
In short: (§2)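 Bacterial isolates subcultured for purity, identified conventionally. Broth microdilution per NCCLS in Mueller-Hinton II broth; plates with growth control (no compound) and medium-only control, incubated 18-22 h at 35 °C. MIC taken as lowest concentration giving complete growth inhibition by unaided eye.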

[8] = tested on: Proteus mirabilis; assay: Antibacterial activity against Proteus mirabilis assessed as growth inhibition after 18 to 22 hrs by broth microdilution method; assay type: functional; in short: as §2
[9] = tested on: Enterobacter sp.; assay: Antibacterial activity against Enterobacter spp. assessed as growth inhibition after 18 to 22 hrs by broth microdilution method; assay type: functional; in short: as §2
[10] = tested on: Escherichia coli; assay: Antibacterial activity against Escherichia coli assessed as growth inhibition after 18 to 22 hrs by broth microdilution method; assay type: functional; in short: as §2
[11] = tested on: Enterococcus faecalis; assay: Antibacterial activity against […] assessed as growth inhibition after 18 to 22 hrs by broth microdilution method; assay type: functional; in short: as §2
[12] = tested on: Staphylococcus warneri; assay: Antibacterial activity against Staphylococcus warneri assessed as growth inhibition after 18 to 22 hrs by broth microdilution method; assay type: functional; in short: as §2
[13] = tested on: Staphylococcus aureus; assay: Antibacterial activity against Staphylococcus aureus assessed as growth inhibition after 18 to 22 hrs by broth microdilution method; assay type: functional; in short: as §2
[14] = tested on: Streptococcus alpha-hemolyticus; assay: Antibacterial activity against Streptococcus alpha-hemolyticus assessed as growth inhibition after 18 to 22 hrs by broth microdilution method

Row | Compound | MIC [1] | MIC [2] | MIC [3] | MIC [4] | MIC [5] | MIC [6] | MIC [7] | MIC [8] | MIC [9] | MIC [10] | MIC [11] | MIC [12] | MIC [13] | MIC [14]
1 | CCC(CC)=NNc1nc(-c2ccc(Cl)cc2Cl)cs1 | 256 µg/mL (≈ 780 µM) | 256 µg/mL (≈ 780 µM) | 256 µg/mL (≈ 780 µM) | 4 µg/mL (≈ 12.2 µM) | 4 µg/mL (≈ 12.2 µM) | 0.5 µg/mL (≈ 1.52 µM) | > 256 µg/mL | > 256 µg/mL | > 256 µg/mL | > 256 µg/mL | > 256 µg/mL | > 256 µg/mL | > 256 µg/mL | > 256 µg/mL
2 | COc1ccc(-c2csc(NN=C(C)C)n2)cc1 | 16 µg/mL (≈ 61.2 µM) | 16 µg/mL (≈ 61.2 µM) | 16 µg/mL (≈ 61.2 µM) | 2 µg/mL (≈ 7.65 µM) | 0.5 µg/mL (≈ 1.91 µM) | 0.25 µg/mL (≈ 0.957 µM) | > 256 µg/mL | > 256 µg/mL | > 256 µg/mL | > 256 µg/mL | > 256 µg/mL | > 256 µg/mL | > 256 µg/mL | > 256 µg/mL
3 | CCCCC/C(C)=N/Nc1nc(-c2ccc(OC)cc2OC)cs1 | 256 µg/mL (≈ 737 µM) | 256 µg/mL (≈ 737 µM) | 256 µg/mL (≈ 737 µM) | 256 µg/mL (≈ 737 µM) | 128 µg/mL (≈ 368 µM) | 64 µg/mL (≈ 184 µM) | > 256 µg/mL | > 256 µg/mL | > 256 µg/mL | > 256 µg/mL | > 256 µg/mL | > 256 µg/mL | > 256 µg/mL | > 256 µg/mL
4 | COc1ccc(-c2csc(N/N=C3/C=CC(C)(C)CC3)n2)cc1 | 256 µg/mL (≈ 782 µM) | 64 µg/mL (≈ 195 µM) | 256 µg/mL (≈ 782 µM) | 256 µg/mL (≈ 782 µM) | 32 µg/mL (≈ 97.7 µM) | 8 µg/mL (≈ 24.4 µM) | > 256 µg/mL | > 256 µg/mL | > 256 µg/mL | > 256 µg/mL | > 256 µg/mL | > 256 µg/mL | > 256 µg/mL | > 256 µg/mL
5 | COc1ccc(-c2csc(N/N=C(\C)C3CCCCC3)n2)c(OC)c1 | 256 µg/mL (≈ 712 µM) | 256 µg/mL (≈ 712 µM) | 256 µg/mL (≈ 712 µM) | 256 µg/mL (≈ 712 µM) | 64 µg/mL (≈ 178 µM) | 64 µg/mL (≈ 178 µM) | > 256 µg/mL | > 256 µg/mL | > 256 µg/mL | > 256 µg/mL | > 256 µg/mL | > 256 µg/mL | > 256 µg/mL | > 256 µg/mL
6 | COc1ccc(-c2csc(N/N=C(\C)CC(C)C)n2)cc1 | 16 µg/mL (≈ 52.7 µM) | 16 µg/mL (≈ 52.7 µM) | 16 µg/mL (≈ 52.7 µM) | 16 µg/mL (≈ 52.7 µM) | 8 µg/mL (≈ 26.4 µM) | 4 µg/mL (≈ 13.2 µM) | > 256 µg/mL | > 256 µg/mL | > 256 µg/mL | > 256 µg/mL | > 256 µg/mL | > 256 µg/mL | > 256 µg/mL | > 256 µg/mL
7 | COc1ccc(-c2csc(NN=C3CCCCCCC3)n2)c(OC)c1 | 256 µg/mL (≈ 712 µM) | 256 µg/mL (≈ 712 µM) | 256 µg/mL (≈ 712 µM) | 256 µg/mL (≈ 712 µM) | 256 µg/mL (≈ 712 µM) | 64 µg/mL (≈ 178 µM) | > 256 µg/mL | > 256 µg/mL | > 256 µg/mL | > 256 µg/mL | > 256 µg/mL | > 256 µg/mL | > 256 µg/mL | > 256 µg/mL
8 | COc1ccc(-c2csc(NN=C3CCCCCCC3)n2)cc1 | 16 µg/mL (≈ 48.6 µM) | 16 µg/mL (≈ 48.6 µM) | 16 µg/mL (≈ 48.6 µM) | 16 µg/mL (≈ 48.6 µM) | 4 µg/mL (≈ 12.1 µM) | 2 µg/mL (≈ 6.07 µM) | > 256 µg/mL | > 256 µg/mL | > 256 µg/mL | > 256 µg/mL | > 256 µg/mL | > 256 µg/mL | > 256 µg/mL | > 256 µg/mL
9 | COc1ccc(-c2csc(N/N=C(\C)C3CCCCC3)n2)cc1 | 16 µg/mL (≈ 48.6 µM) | 16 µg/mL (≈ 48.6 µM) | 16 µg/mL (≈ 48.6 µM) | 16 µg/mL (≈ 48.6 µM) | 4 µg/mL (≈ 12.1 µM) | 2 µg/mL (≈ 6.07 µM) | > 256 µg/mL | > 256 µg/mL | > 256 µg/mL | > 256 µg/mL | > 256 µg/mL | > 256 µg/mL | > 256 µg/mL | > 256 µg/mL
10 | COc1ccc(-c2csc(N/N=C(\C)CC(C)C)n2)c(OC)c1 | 256 µg/mL (≈ 768 µM) | 256 µg/mL (≈ 768 µM) | 256 µg/mL (≈ 768 µM) | 256 µg/mL (≈ 768 µM) | 128 µg/mL (≈ 384 µM) | 128 µg/mL (≈ 384 µM) | > 256 µg/mL | > 256 µg/mL | > 256 µg/mL | > 256 µg/mL | > 256 µg/mL | > 256 µg/mL | > 256 µg/mL | > 256 µg/mL
11 | CCCCCC/C(C)=N/Nc1nc(-c2ccc(Cl)cc2Cl)cs1 | 32 µg/mL (≈ 86.4 µM) | 32 µg/mL (≈ 86.4 µM) | 4 µg/mL (≈ 10.8 µM) | 4 µg/mL (≈ 10.8 µM) | 4 µg/mL (≈ 10.8 µM) | 2 µg/mL (≈ 5.4 µM) | > 256 µg/mL | > 256 µg/mL | > 256 µg/mL | > 256 µg/mL | > 256 µg/mL | > 256 µg/mL | > 256 µg/mL | > 256 µg/mL
12 | CCC/C(C)=N/Nc1nc(-c2ccc(OC)cc2OC)cs1 | 256 µg/mL (≈ 801 µM) | 256 µg/mL (≈ 801 µM) | 256 µg/mL (≈ 801 µM) | 256 µg/mL (≈ 801 µM) | 128 µg/mL (≈ 401 µM) | 128 µg/mL (≈ 401 µM) | > 256 µg/mL | > 256 µg/mL | > 256 µg/mL | > 256 µg/mL | > 256 µg/mL | > 256 µg/mL | > 256 µg/mL | > 256 µg/mL
13 | CC(C)=NNc1nc(-c2ccc(Cl)cc2Cl)cs1 | 8 µg/mL (≈ 26.6 µM) | 8 µg/mL (≈ 26.6 µM) | 8 µg/mL (≈ 26.6 µM) | 4 µg/mL (≈ 13.3 µM) | 2 µg/mL (≈ 6.66 µM) | 2 µg/mL (≈ 6.66 µM) | > 256 µg/mL | > 256 µg/mL | > 256 µg/mL | > 256 µg/mL | > 256 µg/mL | > 256 µg/mL | > 256 µg/mL | > 256 µg/mL
14 | CCCCCC/C(C)=N/Nc1nc(-c2ccc(OC)cc2)cs1 | 16 µg/mL (≈ 48.3 µM) | 16 µg/mL (≈ 48.3 µM) | 16 µg/mL (≈ 48.3 µM) | 32 µg/mL (≈ 96.5 µM) | 8 µg/mL (≈ 24.1 µM) | 8 µg/mL (≈ 24.1 µM) | > 256 µg/mL | > 256 µg/mL | > 256 µg/mL | > 256 µg/mL | > 256 µg/mL | > 256 µg/mL | > 256 µg/mL | > 256 µg/mL
15 | CCC(CC)=NNc1nc(-c2ccc(OC)cc2OC)cs1 | 256 µg/mL (≈ 801 µM) | 256 µg/mL (≈ 801 µM) | 256 µg/mL (≈ 801 µM) | 256 µg/mL (≈ 801 µM) | 128 µg/mL (≈ 401 µM) | 128 µg/mL (≈ 401 µM) | > 256 µg/mL | > 256 µg/mL | > 256 µg/mL | > 256 µg/mL | > 256 µg/mL | > 256 µg/mL | > 256 µg/mL | > 256 µg/mL

Reference: ChEMBL document CHEMBL2401735, “Synthesis and cytotoxicity of novel (thiazol-2-yl)hydrazine derivatives as promising anti-Candida agents” (Eur J Med Chem, 2013)
